Data from publication PMC8359128 (ACS Omega, 2021).

Legend:
[1] = target: T1, human CB2 receptor (Homo sapiens, UniProt P34972); test: Competitive radioligand; format: binding; settings: for inhibition at 10 µM: read-out: % displacement at 10 μM CB2
[2] = target: T2, human CB1 receptor (Homo sapiens, UniProt P21554); test: Competitive radioligand; format: binding; settings: for inhibition at 10 µM: read-out: % displacement at 10 μM CB1
[3] = target: T2, human CB1 receptor; test: [35S]-GTPγS functional assay, CB1; format: biochemical; settings: for functional behavior at CB1: GTPγS
Outline: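 Membranes (20 µg) from HEK293 cells stably expressing human CB1, incubated with 0.5 nM [35S]-GTPγS, 30 µM GDP and test compound in 50 mM Tris-HCl, 150 mM NaCl, 9 mM MgCl2, 0.2 mM EGTA, 1.4 mg/mL BSA, pH 7.4. Incubation 2 h, 37 °C, gentle shaking. […] Filtration, scintillation counting. Duplicates; EC50 by nonlinear regression.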

[4] = target: T1, human CB2 receptor; test: [35S]-GTPγS functional assay, CB2; format: biochemical; settings: for functional behavior at CB2: GTPγS
[5] = (−)-trans vs (+)-trans isomer; cited from earlier work
[6] = IC50 CB2 displacement (bound given in text)
[7] = IC50 ± SEM CB2, competitive radioligand binding, triplicate

T1 sequence (P34972 whole entry): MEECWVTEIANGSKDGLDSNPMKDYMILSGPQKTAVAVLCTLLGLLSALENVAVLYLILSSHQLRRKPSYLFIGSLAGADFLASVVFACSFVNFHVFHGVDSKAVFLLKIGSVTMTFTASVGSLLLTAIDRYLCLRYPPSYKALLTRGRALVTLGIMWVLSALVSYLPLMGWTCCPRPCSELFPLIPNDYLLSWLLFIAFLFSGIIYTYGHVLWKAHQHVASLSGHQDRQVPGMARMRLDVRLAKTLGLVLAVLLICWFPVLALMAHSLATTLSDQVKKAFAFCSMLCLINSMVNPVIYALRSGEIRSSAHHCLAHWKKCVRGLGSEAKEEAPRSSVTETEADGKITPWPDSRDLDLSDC
T2 sequence (P21554 whole entry): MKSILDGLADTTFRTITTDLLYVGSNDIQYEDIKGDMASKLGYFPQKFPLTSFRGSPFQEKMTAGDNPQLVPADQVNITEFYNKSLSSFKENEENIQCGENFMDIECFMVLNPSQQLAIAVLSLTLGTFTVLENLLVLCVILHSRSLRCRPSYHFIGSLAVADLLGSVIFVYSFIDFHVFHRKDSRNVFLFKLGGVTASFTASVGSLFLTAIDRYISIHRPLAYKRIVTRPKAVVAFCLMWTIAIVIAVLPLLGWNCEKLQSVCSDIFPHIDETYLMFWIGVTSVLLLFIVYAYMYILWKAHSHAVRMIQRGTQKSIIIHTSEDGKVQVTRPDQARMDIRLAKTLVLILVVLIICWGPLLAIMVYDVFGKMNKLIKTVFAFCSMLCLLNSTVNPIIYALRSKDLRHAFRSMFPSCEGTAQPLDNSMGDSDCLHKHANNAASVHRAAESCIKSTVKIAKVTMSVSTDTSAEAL

C[C@H]1CC[C@H]2[C@H](C1)c1c(O)cc(-c3ccccc3)cc1OC2(C)C [11A, (6aS,9S,10aS)-6,6,9-Trimethyl-3-phenyl-6a,7,8,9,10,10a-hexahydro-6H-benzo[c]chromen-1-ol]
Ki [1]: 1570 ± 836 nM
IC50 [1, 6]: ≤ 3200 nM
IC50 [1, 7]: 3150 ± 1670 nM
inhibition at 10 µM [1]: 57.3%
inhibition at 10 µM [2]: 34.3%

C[C@H]1CC[C@H]2[C@H](C1)c1c(O)cc(-c3ccc4c(c3)OCO4)cc1OC2(C)C [11B, (6aS,9S,10aS)-3-(Benzo[d][1,3]dioxol-5-yl)-6,6,9-trimethyl-6a,7,8,9,10,10a-hexahydro-6H-benzo[c]chromen-1-ol]
Ki [1]: 117 ± 11.7 nM
IC50 [1, 6]: ≤ 3200 nM
inhibition at 10 µM [1]: 67%
inhibition at 10 µM [2]: 30.8%

C[C@H]1CC[C@H]2[C@H](C1)c1c(O)cc(-c3ccc(C#N)cc3)cc1OC2(C)C [11C, 4-((6aS,9S,10aS)-1-Hydroxy-6,6,9-trimethyl-6a,7,8,9,10,10a-hexahydro-6H-benzo[c]chromen-3-yl)benzonitrile]
inhibition at 10 µM [1]: 22.1%
inhibition at 10 µM [2]: -7.02%

C[C@H]1CC[C@H]2[C@H](C1)c1c(O)cc(-c3ccoc3)cc1OC2(C)C [11D, (6aS,9S,10aS)-3-(Furan-3-yl)-6,6,9-trimethyl-6a,7,8,9,10,10a-hexahydro-6H-benzo[c]chromen-1-ol]
inhibition at 10 µM [1]: 44.4%
inhibition at 10 µM [2]: 34%

CCCCCC/C=C/c1cc(O)c2c(c1)OC(C)(C)[C@H]1CC[C@H](C)C[C@H]21 [11E, (6aS,9S,10aS)-6,6,9-Trimethyl-3-((E)-oct-1-en-1-yl)-6a,7,8,9,10,10a-hexahydro-6H-benzo[c]chromen-1-ol]
Ki [1]: 573 ± 106 nM
IC50 [1, 6]: ≤ 3200 nM
IC50 [1, 7]: 1150 ± 212 nM
inhibition at 10 µM [1]: 50.4%
EC50 [3]: 239 ± 68 nM
functional behavior at CB1 [3]: agonist
IC50 [2]: 684 ± 326 nM
Ki [2]: 342 ± 95.8 nM
inhibition at 10 µM [2]: 66.8%

C[C@H]1CC[C@H]2[C@H](C1)c1c(O)cc(/C=C/c3ccc(C(F)(F)F)cc3)cc1OC2(C)C [11F, (6aS,9S,10aS)-6,6,9-Trimethyl-3-((E)-4-(trifluoromethyl)styryl)-6a,7,8,9,10,10a-hexahydro-6H-benzo[c]chromen-1-ol]
inhibition at 10 µM [1]: 23.9%
inhibition at 10 µM [2]: 43.2%

C[C@H]1CC[C@H]2[C@H](C1)c1c(O)cc(/C=C/c3ccc(Cl)cc3)cc1OC2(C)C [11G, (6aS,9S,10aS)-3-((E)-4-Chlorostyryl)-6,6,9-trimethyl-6a,7,8,9,10,10a-hexahydro-6H-benzo[c]chromen-1-ol]
inhibition at 10 µM [1]: 8.7%
inhibition at 10 µM [2]: 7.54%

C[C@H]1CC[C@H]2[C@H](C1)c1c(O)cc(-c3cccc4c3oc3ccccc34)cc1OC2(C)C [11H, (6aS,9S,10aS)-3-(Dibenzo[b,d]furan-4-yl)-6,6,9-trimethyl-6a,7,8,9,10,10a-hexahydro-6H-benzo[c]chromen-1-ol]
EC50 ([4]; EC50 GTPγS CB2, duplicate): 5730 ± 3290 nM
functional behavior at CB2 [4]: agonists
Ki [1]: 63.7 ± 8.19 nM
IC50 [1, 6]: ≤ 3200 nM
IC50 [1, 7]: 127 ± 16.4 nM
inhibition at 10 µM [1]: 76.2%
inhibition at 10 µM [2]: 29.4%

C[C@H]1CC[C@H]2[C@H](C1)c1c(O)cc(-c3ccc(Oc4ccccc4)cc3)cc1OC2(C)C [11I, (6aS,9S,10aS)-6,6,9-Trimethyl-3-(4-phenoxyphenyl)-6a,7,8,9,10,10a-hexahydro-6H-benzo[c]chromen-1-ol]
inhibition at 10 µM [1]: 16.3%
inhibition at 10 µM [2]: 34.4%

C[C@H]1CC[C@H]2[C@H](C1)c1c(O)cc(-c3csc4ccccc34)cc1OC2(C)C [11J, (6aS,9S,10aS)-3-(Benzo[b]thiophen-3-yl)-6,6,9-trimethyl-6a,7,8,9,10,10a-hexahydro-6H-benzo[c]chromen-1-ol]
functional behavior at CB2 [4]: agonists
Ki [1]: 40.2 ± 2.91 nM
IC50 [1, 6]: ≤ 3200 nM
IC50 [1, 7]: 80.4 ± 5.82 nM
inhibition at 10 µM [1]: 70.4%
EC50 [3]: 1470 ± 708 nM
functional behavior at CB1 [3]: agonists
IC50 [2]: > 2000 nM
Ki [2]: > 1000 nM
inhibition at 10 µM [2]: 56.4%

C[C@H]1CC[C@H]2[C@H](C1)c1c(O)cc(-c3cc(C(F)(F)F)cc(C(F)(F)F)c3)cc1OC2(C)C [11K, (6aS,9S,10aS)-3-(3,5-Bis(trifluoromethyl)phenyl)-6,6,9-trimethyl-6a,7,8,9,10,10a-hexahydro-6H-benzo[c]chromen-1-ol]
inhibition at 10 µM [1]: 11.2%
inhibition at 10 µM [2]: -26.7%

CCCCCc1cc(O)c2c(c1)OC(C)(C)[C@@H]1CCC(C)=C[C@@H]21 [dronabinol]
potency relative to the (+)-trans-isomer of Δ9-THC [5]: 6–100 times
